Measurements of several laboratories.
Lines come from different studies, so protocols differ.
Target: Dual specificity tyrosine-phosphorylation-regulated kinase 2 (DYRK2, Homo sapiens, UniProt Q92630)
Read-out: enzyme activity
Mode: inhibitor
One construct used (Q92630 1-601): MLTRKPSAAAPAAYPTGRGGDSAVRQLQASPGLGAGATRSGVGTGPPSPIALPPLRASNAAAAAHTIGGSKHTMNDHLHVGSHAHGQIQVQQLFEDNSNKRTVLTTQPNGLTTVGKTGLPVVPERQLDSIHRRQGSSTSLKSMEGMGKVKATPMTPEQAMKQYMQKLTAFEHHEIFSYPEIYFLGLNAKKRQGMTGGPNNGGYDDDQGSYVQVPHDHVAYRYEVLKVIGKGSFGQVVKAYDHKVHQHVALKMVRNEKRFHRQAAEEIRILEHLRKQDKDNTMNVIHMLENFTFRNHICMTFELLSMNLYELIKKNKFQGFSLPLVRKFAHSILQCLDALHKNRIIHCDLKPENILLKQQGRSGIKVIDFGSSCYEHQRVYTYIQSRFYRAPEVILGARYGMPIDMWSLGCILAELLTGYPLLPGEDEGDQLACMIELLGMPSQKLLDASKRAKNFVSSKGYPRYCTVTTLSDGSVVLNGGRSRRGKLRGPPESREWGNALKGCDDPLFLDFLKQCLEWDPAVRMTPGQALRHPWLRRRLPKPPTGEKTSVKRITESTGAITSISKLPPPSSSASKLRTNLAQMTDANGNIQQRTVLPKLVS

| SMILES | assay | setting | remaining activity [%] |
| --- | --- | --- | --- |
| COc1cccc(CCNc2nc3cc(C(=O)O)ccc3c3cnccc23)c1 | radiometric | 1 µM | 19 |
| Cc1cnc(NC2CCOCC2)nc1-n1cnc(C(=O)NC(CN)c2cc(F)cc(Cl)c2)c1 (stereo not drawn) | radiometric | 1 µM | 30 |
| FC(F)c1nc2ccccc2n1-c1nc(N2CCOCC2)nc(N2CCOCC2)n1 |  | 10 µM | 93 |
| O=C(Nc1cnn(-c2csc(C(=O)NC3COC3)c2)c1)Nc1ccccc1Cl |  | 5 µM | 88.2 |
| O=C(O)c1ccc2c(c1)nc(Nc1ccc(Cl)cc1)c1ccncc12 | radiometric | 1 µM | 11 |
| COc1cc(Nc2cnc(C#N)c(O[C@H](C)CN(C)C)n2)ncc1-c1cnn(C)c1 | radiometric | 10 µM | 100 |
| COc1cc(Cl)c(C(=O)N[C@@H](CN[C@H]2CC[C@@H](N)CC2)Cc2ccc(C#N)cc2)cc1-c1ccc(CN[C@H](C)c2ccc(C)cc2)o1 |  | 1 µM | 98 |
| Nc1nc(NC2CCCCC2)sc1C(=O)c1ccccc1 |  | 10 µM | 39 |
| N#Cc1cccc(Nc2nc3cc(C(=O)O)ccc3c3cnccc23)c1 | radiometric | 1 µM | 11 |
| CCCOc1ccc(OC)c(F)c1C(=O)c1ccc(C(=O)N[C@@H]2CNC[C@H]2NC(=O)c2ccc3[nH]ncc3c2)cc1 |  | 10 µM | 92 |
| Cn1c(=O)n(-c2ccc(C(C)(C)C#N)cc2)c2c3cc(-c4cnc5ccccc5c4)ccc3ncc21 |  | 10 µM | 79 |
| O=C(O)c1ccc2c(c1)nc(NCCc1cccc(F)c1)c1ccncc12 | radiometric | 1 µM | 17 |
